According to ChEMBL document CHEMBL1141187, “New potential anticancer agents based on the anthranilic acid scaffold: synthesis and evaluation of biological activity” (2005):

Assays:
Format in all cases: functional
SW-620 = test: Antiproliferative activity against human colon SW620 cell line
Procedure, shortened: (§1)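 Part of the NCI ~60 human tumor cell line panel screen. Each compound was tested at five concentrations in 10-fold dilutions from 10^-4 to 10^-8 M. GI50 is read from dose-response curves as the molar concentration giving 50% inhibition of net cell growth, and is also reported as pGI50 (-log molar).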

MCF7 = test: Antiproliferative activity against human breast cancer MCF7 cell line; procedure, shortened: as §1
NCI-H23 = test: Antiproliferative activity against human lung NCI-H23 cell line; procedure, shortened: as §1
K562 = test: Antiproliferative activity against human leukemia K562 cell line; procedure, shortened: as §1
SF-268 = test: Antiproliferative activity against human CNS SF268 cell line; procedure, shortened: as §1
SN12C = test: Antiproliferative activity against human renal SN12C cell line; procedure, shortened: as §1
UACC-62 = test: Antiproliferative activity against human melanoma UACC62 cell line; procedure, shortened: as §1

| SMILES | GI50 (SW-620) [µM] | GI50 (MCF7) [µM] | GI50 (NCI-H23) [nM] | GI50 (K562) [nM] | GI50 (SF-268) [µM] | GI50 (SN12C) [µM] | GI50 (UACC-62) [nM] |
| --- | --- | --- | --- | --- | --- | --- | --- |
| O=C(Oc1ccccc1Cl)c1ccccc1Nc1cccc(C(F)(F)F)c1 | 8.13 | 33.9 | 20000 | 2690 | 20.4 | 23.4 | 17000 |
| O=C(Oc1ccc(Cl)cc1)c1ccccc1Nc1ccnc(C(F)(F)F)c1 | 6.61 | 3.72 | 2820 | 3630 | 4.37 | 2.95 | 2630 |
| O=C(Oc1ccc(Cl)cc1Cl)c1ccccc1Nc1ccnc(C(F)(F)F)c1 | 4.57 | 3.63 | 3550 | 3020 | 3.09 | 3.02 | 2290 |
| O=C(Oc1cccnc1)c1ccccc1Nc1ccnc(C(F)(F)F)c1 | 0.0407 | 0.0457 | 36.3 | 42.7 | 0.331 | 0.0708 | 288 |
| O=C(Oc1cccnc1)c1cccnc1Nc1ccnc(C(F)(F)F)c1 | 5.5 | 2.69 | 6310 | 5130 | 5.62 | 6.46 | 5750 |
| O=C(Oc1ccccc1Cl)c1cccnc1Nc1ccnc(C(F)(F)F)c1 | 3.72 | 3.63 | 8710 | 4570 | 10 | 4.07 | 6170 |
| O=C(Oc1c(Cl)cc(Cl)cc1Cl)c1ccccc1Nc1ccnc(C(F)(F)F)c1 | 4.57 | 4.68 | 2570 | 2400 | 3.89 | 3.09 | 1740 |
| O=C(Oc1ccccc1Cl)c1ccccc1Nc1ccnc(C(F)(F)F)c1 | 0.363 | 0.282 | 257 | 51.3 | 2.24 | 0.331 | 309 |
| O=C(Oc1cccc(Cl)c1)c1ccccc1Nc1ccnc(C(F)(F)F)c1 | 4.37 | 4.79 | 2400 | 3240 | 3.02 | 2.95 | 2040 |
| COc1cccc(OC(=O)c2ccccc2Nc2ccnc(C(F)(F)F)c2)c1 | 4.07 | 7.24 | 2040 | 741 | 4.68 | 5.37 | 3090 |
